Measurements: ChEMBL document CHEMBL3877244, “Synthesis and biological evaluation of new aryl-alkyl(alkenyl)-4-benzylpiperidines, novel Sigma Receptor (SR) modulators, as potential anticancer-agents” (Eur J Med Chem, 2016)
The source made the active and inactive calls. The rule behind the calls is not given here.

Assays:
[1] = biological target: Sigma non-opioid intracellular receptor 1 (Cavia porcellus, UniProt Q60492); assay: Displacement of [3H]-pentazocine from sigma 1 receptor in guinea pig brain cortical membrane after 120 mins by scintillation counting analysis; assay type: cell membranes
Method in brief: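 Nonspecific binding defined with unlabeled (+)-pentazocine. Filtration, then scintillation counting. IC50 by nonlinear regression, converted to Ki by Cheng–Prusoff.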

[2] = Displacement of [3H]-DTG from sigma 2 receptor in rat liver after 120 mins by scintillation counting analysis
Method in brief: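 Rat liver homogenate (150 µg) incubated 120 min at room temperature with 3 nM [³H]-DTG in 50 mM Tris-HCl pH 8.0. (+)-Pentazocine 100 nM masked S1R; haloperidol 10 µM defined nonspecific binding. Ki by Cheng–Prusoff from IC50.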

[3] = Cytotoxicity against human Paca3 cells assessed as decrease in cell viability using complete medium after 24 hrs by MTS assay; assay type: functional, cell-based; settings: Paca3, 24 h
Method in brief: (§1)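 Cells in exponential growth, 3×10^3 per well, in medium with 10% FCS. Capan-2, PaCa3, MDA-MB 231, SUM 159 and PC3 were grown in DMEM/Ham's F12 with glutamine 2 mM and insulin 10 µg/ml. U87 was grown in EMEM and LNCaP in RPMI, each with glutamine. Compound 0.1–100 µM, continuous exposure (24 h; 48 h for the 48 h lines). MTS, OD 490 nm. IC50 read graphically. Three independent experiments in octuplicate.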

[4] = Cytotoxicity against human Paca3 cells assessed as decrease in cell viability under starvation condition after 24 hrs by MTS assay; assay type: functional, cell-based; settings: Paca3, 24 h
Method in brief: (§2)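 Cells starved 24 h in low-glucose medium without FCS, then treated 24 h with compound in serum-free conditions. MTS read-out, OD 490 nm, expressed as percent of untreated control. IC50 read graphically from the dose-response plot. Three independent experiments in octuplicate.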

[5] = Cytotoxicity against human Capan2 cells assessed as reduction in cell viability after 24 hrs in presence of 10% fetal calf serum by MTS assay; assay type: functional, cell-based; settings: Capan-2, 24 h; method in brief: as §1
Capan-2 = assay: Cytotoxicity against human Capan2 cells assessed as reduction in cell viability after 48 hrs in presence of 10% fetal calf serum by MTS assay; assay type: functional, cell-based; method in brief: as §1
[6] = Cytotoxicity against human SUM159 cells assessed as reduction in cell viability after 24 hrs in presence of 10% fetal calf serum by MTS assay; assay type: functional, cell-based; settings: SUM-159-PT; method in brief: as §1
[7] = Cytotoxicity against human MDA-MB-231 cells assessed as reduction in cell viability after 24 hrs in presence of 10% fetal calf serum by MTS assay; assay type: functional, cell-based; settings: MDA-MB-231, 24 h; method in brief: as §1
[8] = Cytotoxicity against human LNCAP cells assessed as reduction in cell viability after 24 hrs in presence of 10% fetal calf serum by MTS assay; assay type: functional, cell-based; method in brief: as §1
[9] = Cytotoxicity against human U87 cells assessed as reduction in cell viability after 24 hrs in absence of 10% fetal calf serum by MTS assay; assay type: functional, cell-based, U-87MG ATCC; settings: U-87 MG; method in brief: as §2
[10] = Cytotoxicity against human Capan2 cells assessed as reduction in cell viability after 24 hrs in absence of 10% fetal calf serum by MTS assay; assay type: functional, cell-based; settings: Capan-2, 24 h; method in brief: as §2
[11] = Cytotoxicity against human LNCAP cells assessed as reduction in cell viability after 24 hrs in absence of 10% fetal calf serum by MTS assay; assay type: functional, cell-based; method in brief: as §2
Paca3 [12] = assay: Induction of apoptosis in human Paca3 cells at 25 uM after 24 hrs in presence of 10% fetal calf serum by TUNEL assay; assay type: functional, cell-based
Method in brief: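 PaCa3 cells in serum medium, exposed 24 h (10, 25, 50 μM tested). Cells fixed in 1% formaldehyde, held in 70% ethanol, permeabilized with 0.1% Triton X-100. TdT/FITC-dUTP labelling 90 min at 37 °C, then propidium iodide 2.5 μg/ml with RNase. Percent apoptotic cells by flow cytometry.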

Paca3 [13] = assay: Induction of apoptosis in human Paca3 cells assessed as cleaved form of caspase 3 at 25 uM after 24 hrs in presence of 10% fetal calf serum by Western blot analysis; assay type: functional, cell-based
Method in brief: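 PaCa3 cells in 10% serum medium, exposed 24 h to 25 μM. Cleaved caspase 3 detected by western blot. Membranes blocked with T-TBS (0.1% Tween) and 5% non-fat milk, primary antibody overnight at 4 °C, then secondary antibody, chemiluminescent detection. Two independent experiments.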

[14] = Induction of apoptosis in human Paca3 cells assessed as late apoptotic cells in presence of 10% fetal calf serum at 25 uM after 24 hrs by annexin V-FITC/propidium iodide staining-based flow cytometry (reference value: 4 +/- 0.8%); assay type: functional
[15] = Induction of apoptosis in human Paca3 cells assessed as early apoptotic cells in absence of 10% fetal calf serum at 10 uM after 24 hrs by annexin V-FITC/propidium iodide staining-based flow cytometry (reference value: 3.5 +/- 0.7%); assay type: functional
[16] = Induction of apoptosis in human Paca3 cells assessed as late apoptotic cells in absence of 10% fetal calf serum at 10 uM after 24 hrs by annexin V-FITC/propidium iodide staining-based flow cytometry (reference value: 4.6 +/- 0.5%); assay type: functional
[17] = biological target: Sigma non-opioid intracellular receptor 1 (Rattus norvegicus) (UniProt Q9R0C9); assay: Antagonist activity at sigma 1 receptor in rat PC12 cells assessed as inhibition of NGF-induced neurite outgrowth at 2.5 to 10 uM after 96 hrs; assay type: cell-based; settings: PC-12
Method in brief: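 PC12 cells grown in RPMI 1640 with 10% heat-inactivated horse serum and 5% FBS. Differentiation ran in medium with 0.5% serum plus NGF 2.5 ng/ml, with compound at 0–10 μM for 96 h. Neurite outgrowth was scored. Data are mean±sem of at least 5 experiments, each in triplicate.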

SUM-159-PT = assay: Cytotoxicity against human SUM159 cells assessed as reduction in cell viability after 48 hrs in presence of 10% fetal calf serum by MTS assay; assay type: functional, cell-based; method in brief: as §1
MDA-MB-231 = assay: Cytotoxicity against human MDA-MB-231 cells assessed as reduction in cell viability after 48 hrs in presence of 10% fetal calf serum by MTS assay; assay type: functional, cell-based; method in brief: as §1
U-87MG ATCC = assay: Cytotoxicity against human U87 cells assessed as reduction in cell viability after 48 hrs in presence of 10% fetal calf serum by MTS assay; assay type: functional, cell-based; method in brief: as §1
PC-3 = assay: Cytotoxicity against human PC3 cells assessed as reduction in cell viability after 48 hrs in presence of 10% fetal calf serum by MTS assay; assay type: functional, cell-based; method in brief: as §1
[18] = Induction of apoptosis in human Paca3 cells assessed as necrotic cells in presence of 10% fetal calf serum at 25 uM after 24 hrs by annexin V-FITC/propidium iodide staining-based flow cytometry (reference value: 0.6 +/- 0.4%); assay type: functional
[19] = Induction of apoptosis in human Paca3 cells assessed as necrotic cells in absence of 10% fetal calf serum at 10 uM after 24 hrs by annexin V-FITC/propidium iodide staining-based flow cytometry (reference value: 0.8 +/- 0.6%); assay type: functional
Paca3 [20] = assay: Induction of apoptosis in human Paca3 cells assessed as cleaved form of caspase 3 at 10 uM after 24 hrs in absence of 10% fetal calf serum by Western blot analysis; assay type: functional, cell-based
Method in brief: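 PaCa3 cells starved 24 h without FCS, then exposed to 10 μM. Cleaved caspase 3 detected by western blot. Membranes blocked with 5% milk in T-TBS, primary antibody overnight at 4 °C, then secondary antibody, chemiluminescent detection.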

Sequence of Sigma non-opioid intracellular receptor 1 (Q60492 whole entry): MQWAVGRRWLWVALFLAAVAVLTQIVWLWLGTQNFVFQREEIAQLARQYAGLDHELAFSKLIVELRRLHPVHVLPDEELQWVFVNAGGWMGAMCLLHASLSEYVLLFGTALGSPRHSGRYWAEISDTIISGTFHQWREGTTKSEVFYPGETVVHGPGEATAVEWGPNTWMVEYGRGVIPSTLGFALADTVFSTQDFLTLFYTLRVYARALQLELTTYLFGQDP
Sequence of Sigma non-opioid intracellular receptor 1 (Rattus norvegicus) (Q9R0C9 whole entry): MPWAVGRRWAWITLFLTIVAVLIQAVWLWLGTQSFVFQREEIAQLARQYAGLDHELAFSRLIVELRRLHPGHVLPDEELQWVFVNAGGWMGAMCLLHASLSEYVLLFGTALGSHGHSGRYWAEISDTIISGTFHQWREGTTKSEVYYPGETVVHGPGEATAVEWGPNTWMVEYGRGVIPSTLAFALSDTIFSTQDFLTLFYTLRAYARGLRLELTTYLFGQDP

Ki [1]: 0.012 µM
Ki [2]: 0.022 µM
inhibition [17]: Active
Compound: C/C(=C\CN1CCC(Cc2ccccc2)CC1)c1ccc2ccccc2c1
IC50 [3]: 49.8 µM
IC50 [4]: 7 µM
IC50 [5]: 52.6 µM
Activity (Capan-2): Active
IC50 [6]: 58.3 µM
IC50 [7]: 64.9 µM
IC50 [8]: 61.1 µM
IC50 [9]: 10.5 µM
IC50 [10]: 9.61 µM
IC50 [11]: 9.58 µM
Activity (Paca3 [12]): Active
Activity (Paca3 [13]): Active
Activity [14]: 34.1%
Activity [15]: 10.9%
Activity [16]: 17.2%
Activity (SUM-159-PT): Active
Activity (MDA-MB-231): Active
Activity (U-87MG ATCC): Active
Activity (PC-3): Active
Activity [18]: 0.4%
Activity [19]: 0.3%
Activity (Paca3 [20]): Active
